pIC50: −log10 of the molar value. Active and inactive are the calls of the source. No cut-off for these calls is given here.
Experiments:
A549 [1] = test: Cytotoxicity against human A549 cells assessed as inhibition of cell growth after 72 hrs by MTT assay; assay type: functional, cell-based; settings: A549, 72 h
HL-60 = test: Cytotoxicity against human HL60 cells assessed as inhibition of cell growth after 72 hrs by MTT assay; assay type: functional, cell-based; settings: HL-60, 72 h
Summary of the method: (§1)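 Exponentially growing cells were exposed 72 h to compounds diluted from a 10 mM DMSO stock into serum-free medium. Growth was read by colorimetric MTT. Leukaemia/lymphoma lines (K562, HL-60, Jurkat, Raji) were grown in RPMI 1640; MCF-7, MDA-MB 231, HeLa, A549 and normal MRC-5 fibroblasts in DMEM; 37 °C, 5% CO2.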

MDA-MB-231 [2] = test: Cytotoxicity against human MDA-MB-231 cells assessed as inhibition of cell growth after 72 hrs by MTT assay; assay type: functional, cell-based; settings: MDA-MB-231, 72 h
Jurkat = test: Cytotoxicity against human Jurkat cells assessed as inhibition of cell growth after 72 hrs by MTT assay; assay type: functional, cell-based; summary of the method: as §1
K562 [3] = test: Cell cycle arrest in human K562 cells assessed as accumulation at G0/G1 phase at IC50 after 72 hrs by propidium iodide staining based flow cytometry (reference value: 47.51%); assay type: functional
MCF7 = test: Cytotoxicity against human MCF7 cells assessed as inhibition of cell growth after 72 hrs by MTT assay; assay type: functional, cell-based; settings: MCF7, 72 h; summary of the method: as §1
Raji = test: Cytotoxicity against human Raji cells assessed as inhibition of cell growth after 72 hrs by MTT assay; assay type: functional, cell-based
K562 [4] = test: Induction of apoptosis in human K562 cells assessed as necrotic cells at IC50 after 72 hrs by Annexin V-FITC/propidium iodide staining based flow cytometry relative to control; assay type: functional
Summary of the method: (§2)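 K562 cells seeded at 5 × 10⁵ per well, treated 72 h at each compound's IC₅₀ level. Viability was checked by trypan blue exclusion. Viable cells were double-stained with Annexin V-FITC and propidium iodide and analysed by flow cytometry. Results are given as specific apoptosis or specific necrosis (%) relative to untreated cells.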

K562 [5] = test: Up regulation of cleaved PARP expression in human K562 cells at IC50 measured after 72 hrs by Western blot analysis; assay type: functional, cell-based
MRC5 = test: Cytotoxicity against human MRC5 cells assessed as inhibition of cell growth after 72 hrs by MTT assay; assay type: cell-based; settings: MRC5, 72 h
K562 [6] = test: Down regulation of Bcl-2 expression in human K562 cells at IC50 measured after 72 hrs by Western blot analysis; assay type: functional, cell-based
K562 [7] = test: Induction of apoptosis in human K562 cells assessed as apoptotic cells at IC50 after 72 hrs by Annexin V-FITC/propidium iodide staining based flow cytometry relative to control; assay type: functional; summary of the method: as §2
K562 [8] = test: Down regulation of Bax expression in human K562 cells at IC50 measured after 72 hrs by Western blot analysis; assay type: functional, cell-based
K562 [9] = test: Cell cycle arrest in human K562 cells assessed as accumulation at S phase at IC50 after 72 hrs by propidium iodide staining based flow cytometry (reference value: 26.52%); assay type: functional
K562 [10] = test: Cell cycle arrest in human K562 cells assessed as accumulation at sub-G1 phase at IC50 after 72 hrs by propidium iodide staining based flow cytometry (reference value: 1.84%); assay type: functional
K562 [11] = test: Cytotoxicity against human K562 cells assessed as inhibition of cell growth after 72 hrs by MTT assay; assay type: functional, cell-based; settings: K562, 72 h
K562 [12] = test: Cell cycle arrest in human K562 cells assessed as accumulation at G2/M phase at IC50 after 72 hrs by propidium iodide staining based flow cytometry (reference value: 24.13%); assay type: functional
HeLa = test: Cytotoxicity against human HeLa cells assessed as inhibition of cell growth after 72 hrs by MTT assay; assay type: functional, cell-based
K562 [13] = test: Cell cycle arrest in human K562 cells assessed as increase in accumulation at sub-G1 phase at IC50 after 72 hrs by propidium iodide staining based flow cytometry relative to control; assay type: functional
K562 [14] = test: Up regulation of Bax expression in human K562 cells at IC50 measured after 72 hrs by Western blot analysis; assay type: functional, cell-based
A549 [15] = test: Potency index, ratio of doxorubicin IC50 to test compound IC50 for human A549 cells; assay type: functional
K562 [16] = test: Up regulation of Bcl-2 expression in human K562 cells at IC50 measured after 72 hrs by Western blot analysis; assay type: functional, cell-based
K562 [17] = test: Up regulation of Caspase-3 precursor expression in human K562 cells at IC50 measured after 72 hrs by Western blot analysis; assay type: functional, cell-based
K562 [18] = test: Up regulation of active Caspase-3 expression in human K562 cells at IC50 measured after 72 hrs by Western blot analysis; assay type: functional, cell-based
MDA-MB-231 [19] = test: Potency index, ratio of doxorubicin IC50 to test compound IC50 for human MDA-MB-231 cells; assay type: functional

| Structure (SMILES) | pIC50 (A549 [1]) | pIC50 (HL-60) | pIC50 (MDA-MB-231 [2]) | pIC50 (Jurkat) | Activity (K562 [3]) | pIC50 (MCF7) | pIC50 (Raji) | Activity (K562 [4]) | Activity (K562 [5]) | pIC50 (MRC5) | Activity (K562 [6]) | Activity (K562 [7]) | Activity (K562 [9]) | Activity (K562 [10]) | pIC50 (K562 [11]) | Activity (K562 [12]) | pIC50 (HeLa) | fold change (FC) (K562 [13]) | Activity (K562 [14]) | Activity (K562 [16]) | other results |
| --- | --- | --- | --- | --- | --- | --- | --- | --- | --- | --- | --- | --- | --- | --- | --- | --- | --- | --- | --- | --- | --- |
| CO[C@@H]1[C@H]2OC(=O)C[C@H]2O[C@@H]1[C@@H](O)c1ccccc1 | 4.42 | 4.72 | 4.45 | 4.81 | 35.04% | 4.90 | 4.91 | 2.57% | Active | < 4.00 | Active | 55.48% | 15.08% | 28.67% | 5.07 | 21.21% | 4.96 | 15.5 | – | – | Activity (K562 [8]): Active |
| CO[C@@H]1[C@H]2OC(=O)C[C@H]2O[C@@H]1[C@H](O)c1ccccc1 | 4.63 | 4.60 | 4.54 | 4.60 | 47.34% | 5.39 | 5.06 | -0.54% | Active | < 4.00 | Active | 2.69% | 26.52% | 1.82% | 5.27 | 24.32% | 5.06 | – | Active | – | – |
| CO[C@@H]1[C@H]2OC(=O)C[C@H]2O[C@@H]1C(=O)c1ccccc1 | 5.59 | 4.95 | 4.39 | 5.05 | 45.46% | 5.46 | 4.59 | -0.59% | Active | < 4.00 | – | 2.1% | 23.68% | 1.33% | 4.65 | 29.53% | 5.19 | – | Active | Active | Ratio IC50 (A549 [15]): 2; Activity (K562 [17]): Active |
| CO[C@@H]1[C@H]2OC(=O)C[C@H]2O[C@@H]1[C@H](OC)c1ccccc1 | 4.58 | 5.66 | 5.87 | 5.63 | 44.86% | < 4.00 | 4.91 | 0.11% | Active | < 4.00 | – | 4.32% | 20.48% | 6.36% | 4.83 | 28.3% | 4.25 | 3.5 | Active | Active | Activity (K562 [18]): Active; Activity (K562 [17]): Active |
| CO[C@@H]1[C@H]2OC(=O)C[C@H]2O[C@@H]1C(O)(c1ccccc1)c1ccccc1 | 4.82 | 5.63 | 4.29 | 5.01 | 43.35% | 4.94 | 4.72 | 8.73% | Active | < 4.00 | – | 33.41% | 17.77% | 10.13% | 4.54 | 28.75% | 4.90 | 5.5 | Active | Active | Activity (K562 [18]): Active; Activity (K562 [17]): Active |
| O=C1C[C@H]2O[C@H]([C@H](O)c3ccccc3)[C@H](O)[C@H]2O1 | – | < 4.00 | 4.12 | – | 52.47% | – | – | -0.31% | Active | < 4.00 | – | -0.36% | 21.03% | 2.16% | – | 24.34% | – | – | Active | Active | – |
| CO[C@@H](c1ccccc1)[C@H]1O[C@@H]2CC(=O)O[C@@H]2[C@H]1O | 5.27 | 5.79 | 6.89 | 4.90 | 53.39% | < 4.00 | 4.68 | 0.55% | Active | < 4.00 | Active | 11.17% | 19.68% | 6.03% | 4.94 | 20.9% | 5.07 | 3 | – | – | Activity (K562 [8]): Active |
| CO[C@@H]1[C@H]2OC(=O)C[C@H]2O[C@@H]1[C@@H](OC)c1ccccc1 | 4.60 | 5.36 | 5.58 | 5.77 | 48.59% | < 4.00 | 4.98 | -0.44% | Active | 4.06 | – | 1.7% | 22.66% | 2.4% | 5.03 | 26.35% | 4.05 | – | Active | Active | Activity (K562 [17]): Active |
| CO[C@H](c1ccccc1)[C@H]1O[C@@H]2CC(=O)O[C@@H]2[C@H]1O | 5.58 | 5.53 | 7.19 | 4.81 | 52.09% | < 4.00 | 4.81 | -0.5% | Active | < 4.00 | Active | -0.27% | 20.61% | 2.4% | 5.10 | 24.89% | 5.25 | – | – | – | Ratio IC50 (MDA-MB-231 [19]): 1.5; Ratio IC50 (A549 [15]): 2; Activity (K562 [8]): Active |

Reference: ChEMBL document CHEMBL4368873, “Novel O-methyl goniofufurone and 7-epi-goniofufurone derivatives: synthesis, in vitro cytotoxicity and SAR analysis” (Medchemcomm, 2018)
